These results are taken from ChEMBL document CHEMBL1287740, “Synthesis and bio-evaluation of alkylaminoaryl phenyl cyclopropyl methanones as antitubercular and antimalarial agents” (Bioorg Med Chem, 2010).

≈ marks a conversion by molar mass, not a printed value. Calls of active or inactive are those of the source. The rule behind the calls is not given here.

A short description of data set [1]: Cytotoxicity against african green monkey Vero cells after 72 hrs. As to conditions: chlorocebus sabaeus. Type of data set: cell-based. The method in brief:
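Vero (C1008 monkey kidney) cells grown in MEM + 15% FBS, 5% CO2, 37 °C. Trypsinized cells at 1 × 10^5 cells/ml seeded and allowed to adhere overnight, then exposed to serial compound dilutions for 72 h. Resazurin added and fluorescence read after 4 h.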

A short description of data set [2]: Selectivity index, ratio of CC50 for african green monkey (Cercopithecus aethiops) Vero cells to IC50 for Plasmodium falciparum 3D7. Type of data set: functional. Summed up: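 Ratio of Vero CC50 (resazurin fluorescence after 72 h exposure) to P. falciparum 3D7 IC50 (radiolabelled hypoxanthine uptake; 24 h compound exposure, then 48 h with label).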
For data set [3], the system named is Plasmodium falciparum. The data set is described as follows: Antimalarial activity against Plasmodium falciparum 3D7 assessed as maturation of schizonts after 24 to 32 hrs by microdilution method. It counts as functional. The method in brief:
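P. falciparum 3D7 (chloroquine sensitive); twofold serial dilutions in complete RPMI 1640 from 10 mg/ml DMSO stocks, parasitized RBCs added (final hematocrit 3–4%, 1.0–2.0% parasitaemia, >95% rings). Incubated 24–32 h at 37 °C with 5% CO2. Thin smears stained with 15% Giemsa; schizont maturation scored against controls to give MIC.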

For data set [4], the system named is Plasmodium falciparum. Put plainly: Antimalarial activity against Plasmodium falciparum 3D7 assessed as radiolabeled hypoxanthine uptake after 48 hrs by scintillation counting. It counts as functional, organism-based. As to conditions: 3D7, 48 h. The method in brief:
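Chloroquine-sensitive P. falciparum 3D7 asynchronous culture at 0.5% parasitaemia and 1.5% hematocrit, exposed to compounds for 24 h at 37 °C in CO2. Radiolabelled hypoxanthine (0.5 µCi/well) then added and incubation continued 48 h. Cells harvested onto filter paper, and radioactivity counted by scintillation β-counter. IC50 derived from hypoxanthine uptake.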

The test system of data set [5] is Mycobacterium tuberculosis. The data set is described as follows: Antimicrobial activity against Mycobacterium tuberculosis H37Rv after 30 days by agar microdilution method. It counts as functional. Summed up: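 Twofold dilutions of compound in DMSO incorporated into Middlebrook 7H10 medium with OADC supplement in slanted tubes, preincubated 37 °C for 24 h, then streaked with H37Rv harvested from L-J medium into 0.85% saline with 0.05% Tween-80 (5 × 10^5 bacilli per tube). Incubated at 37 °C; MIC = lowest concentration giving complete inhibition of colonies versus drug-free control.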

Data set [6] deals with Mycolicibacterium aurum. Put plainly: Inhibition of type II fatty acid biosynthesis pathway in Mycobacterium aurum at 25 uM after 12 hrs by lacZ reporter assay relative to untreated control. It counts as functional. The method in brief:
(§1)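 Recombinant M. aurum lacZ reporter strains (kasA promoter or hsp60 promoter) grown in Sauton's medium with kanamycin at 37 °C to 0.5 OD600, diluted to 0.04–0.05 OD, equilibrated 2 h, then treated 12 h at 37 °C (10, 25, 50, 75 µM). Cells sonicated in PBS pH 7.2 and protein normalized by Bradford. β-gal measured with ONPG (4 mg/ml), 30 min at 37 °C, stopped with Na2CO3, OD 410 nm. Triplicates, relative to untreated control.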

Data set [7] concerns Mycolicibacterium aurum. Put plainly: Inhibition of type II fatty acid biosynthesis pathway in Mycobacterium aurum at 50 uM after 12 hrs by lacZ reporter assay relative to untreated control. Type of data set: functional. Summed up:
as §1

Turning to `CCCCCCCNc1ccc(C(=O)C2CC2c2ccc(OC)c(OC)c2)cc1` (configuration not stated), the midpoint of cytotoxicity in data set [1], the CC50 at 72 h, lay at 273 µg/mL (≈ 689 µM). The “Ratio CC50/IC50” value in data set [2] was 121.67. For the same compound, the minimal inhibitory concentration (MIC) with Plasmodium falciparum [3] was 10 µg/mL (≈ 25.3 µM); in data set [5] it was over 12.5 µg/mL. Also, in the data set on Plasmodium falciparum [4], the IC50 is 2.24 µg/mL (≈ 5.66 µM).

In turn, `O=C(c1ccc(NCCn2cncn2)cc1)C1CC1c1ccc(Cl)cc1` (configuration not stated) gave an inhibition at 25 µM with Mycolicibacterium aurum [6] of 17.9%. The inhibition at 50 µM in the data set with Mycolicibacterium aurum [7] was 30.1%. In data set [1], this compound gave a CC50 at 72 h of 39.9 µg/mL (≈ 109 µM). Also, in data set [2], the “Ratio CC50/IC50” value was 11.7. Further, the MIC in the data set with Plasmodium falciparum [3] worked out at 10 µg/mL (≈ 27.3 µM); in data set [5] it was 12.5 µg/mL (≈ 34.1 µM). For the same compound, the IC50 in the data set with Plasmodium falciparum [4] was found to be 3.41 µg/mL (≈ 9.3 µM).

`CCCCCCCC/C=C\CCCCCCCCNc1ccc(C(=O)C2CC2c2ccc(Cl)cc2)cc1` (configuration not stated) displayed a CC50 at 72 h in data set [1] of 393 µg/mL (≈ 753 µM). Moreover, in data set [2], the “Ratio CC50/IC50” value is 5.24. Besides, the minimum inhibitory concentration (MIC) is over 50 µg/mL in the data set on Plasmodium falciparum [3] and 12.5 µg/mL (≈ 23.9 µM) in data set [5]. For the same compound, the IC50 in the data set with Plasmodium falciparum [4] turned out to be 75.1 µg/mL (≈ 144 µM).

On to `NNC(=O)c1ccncc1` [ISONIAZID], for which the MIC in data set [5] came out at 0.025 µg/mL (≈ 0.182 µM).

Regarding `O=C(c1ccc(NCCO)cc1)C1CC1c1ccc(Cl)cc1` (configuration not stated), the half-maximal cytotoxic concentration (CC50) at 72 h in data set [1] was 305 µg/mL (≈ 966 µM). Also, the “Ratio CC50/IC50” value in data set [2] turned out to be 508.33. Also, the results for the MIC (with Plasmodium falciparum [3]; in data set [5]) were 2 µg/mL (≈ 6.33 µM) and over 12.5 µg/mL, respectively. The IC50 in the data set with Plasmodium falciparum [4] was found to be 0.6 µg/mL (≈ 1.9 µM).

In data set [1], `O=C(/C=C/c1ccc(Cl)cc1)c1ccc(N2CCCCC2)cc1` showed a CC50 at 72 h of 235 µg/mL (≈ 720 µM). For the same compound, the “Ratio CC50/IC50” value in data set [2] turned out to be 26.3. Besides, the minimum inhibitory concentration (MIC) with Plasmodium falciparum [3] is 50 µg/mL (≈ 153 µM); in data set [5], over 12.5 µg/mL. Also, in the data set with Plasmodium falciparum [4], the half-inhibitory concentration (IC50) came to 8.92 µg/mL (≈ 27.4 µM).

Consider `O=C(c1ccc(NCc2ccco2)cc1)C1CC1c1ccc(Cl)cc1` (configuration not stated), for which the inhibition at 25 µM with Mycolicibacterium aurum [6] came to 16.5%. In addition, the inhibition at 50 µM in the data set on Mycolicibacterium aurum [7] was 27.4%. It took 256 µg/mL (≈ 727 µM) to reach half-maximal cytotoxicity in data set [1] (CC50 at 72 h). In addition, in data set [2], the “Ratio CC50/IC50” value amounted to 149.64. Also, the figures for the MIC (with Plasmodium falciparum [3]; in data set [5]) were 10 µg/mL (≈ 28.4 µM) and 3.12 µg/mL (≈ 8.87 µM), respectively. Also, the concentration for half-maximal inhibition (IC50) with Plasmodium falciparum [4] turned out to be 1.71 µg/mL (≈ 4.86 µM).

Consider `O=C(c1ccc(NC2CCCCC2)cc1)C1CC1c1ccc(Cl)cc1` (configuration not stated), for which the inhibition result in the data set on Mycolicibacterium aurum [6] and in the data set with Mycolicibacterium aurum [7] was “inactive” in each case. The CC50 at 72 h in data set [1] is 196 µg/mL (≈ 554 µM). In addition, the “Ratio CC50/IC50” value in data set [2] came to 261.57. In addition, the figures for the MIC (with Plasmodium falciparum [3]; in data set [5]) were 10 µg/mL (≈ 28.3 µM) and over 12.5 µg/mL, respectively. For the same compound, the 50% inhibitory concentration (IC50) with Plasmodium falciparum [4] amounted to 0.75 µg/mL (≈ 2.12 µM).

Compound `O=C(/C=C/c1ccc(Cl)cc1)c1ccc(N2CCOCC2)cc1` gave an inhibition at 25 µM with Mycolicibacterium aurum [6] of 47.1%. For the same compound, the inhibition at 50 µM with Mycolicibacterium aurum [7] amounted to 42.9%. Further, it took 35.6 µg/mL (≈ 109 µM) to reach half-maximal cytotoxicity in data set [1] (CC50 at 72 h). Also, the “Ratio CC50/IC50” value in data set [2] is recorded as 7.33. Moreover, the MIC with Plasmodium falciparum [3] was 50 µg/mL (≈ 153 µM); in data set [5], 6.25 µg/mL (≈ 19.1 µM). Moreover, the IC50 in the data set with Plasmodium falciparum [4] is 4.86 µg/mL (≈ 14.8 µM).

Consider `CCCCCCCNc1ccc(C(=O)C2CC2c2ccc(Cl)cc2)cc1` (configuration not stated), for which the inhibition entry in the data set with Mycolicibacterium aurum [6] and in the data set on Mycolicibacterium aurum [7] was “inactive” each time. The compound also returned a cytotoxic concentration (CC50) at 72 h in data set [1] of 398 µg/mL (≈ 1080 µM). Moreover, in data set [2], the “Ratio CC50/IC50” value is 4975. Further, the MIC with Plasmodium falciparum [3] is 0.3 µg/mL (≈ 0.811 µM); in data set [5] it was over 12.5 µg/mL. In the data set on Plasmodium falciparum [4], the IC50 amounted to 0.08 µg/mL (≈ 0.216 µM).

On to `O=C(c1ccc(NCCn2ccnc2)cc1)C1CC1c1ccc(Cl)cc1` (configuration not stated), for which the inhibition at 25 µM in the data set with Mycolicibacterium aurum [6] was 48.6%. Besides, testing at 50 µM with Mycolicibacterium aurum [7] gave an inhibition of 50.2%. The same compound yielded a CC50 at 72 h in data set [1] of 243 µg/mL (≈ 665 µM). In data set [2], the “Ratio CC50/IC50” value stood at 6948.57. Moreover, the MIC in the data set with Plasmodium falciparum [3] worked out at 0.062 µg/mL (≈ 0.169 µM); in data set [5], 6.25 µg/mL (≈ 17.1 µM). Further, the IC50 with Plasmodium falciparum [4] amounted to 0.035 µg/mL (≈ 0.0957 µM).

Regarding `O=C(c1ccc(NCCn2cnc3ccccc32)cc1)C1CC1c1ccc(Cl)cc1` (configuration not stated), in the data set on Mycolicibacterium aurum [6], testing at 25 µM gave an inhibition of 1.03%. The same compound gave an inhibition at 50 µM in the data set on Mycolicibacterium aurum [7] of 16.9%. In data set [1], this compound displayed a 50% cytotoxic concentration (CC50) at 72 h of 285 µg/mL (≈ 686 µM). Further, the “Ratio CC50/IC50” value in data set [2] is given as 385.45. Also, the MIC with Plasmodium falciparum [3] is 2 µg/mL (≈ 4.81 µM); in data set [5] it was 12.5 µg/mL (≈ 30.1 µM). Moreover, the IC50 in the data set with Plasmodium falciparum [4] is 0.74 µg/mL (≈ 1.78 µM).

Compound `COc1ccc(CNc2ccc(C(=O)C3CC3c3ccc(Cl)cc3)cc2)cc1OC` (configuration not stated) displayed a CC50 at 72 h in data set [1] of 422 µg/mL (≈ 1000 µM). Moreover, the “Ratio CC50/IC50” value in data set [2] came to 52.73. The MIC in the data set with Plasmodium falciparum [3] was 10 µg/mL (≈ 23.7 µM); in data set [5], over 12.5 µg/mL. Moreover, the IC50 in the data set with Plasmodium falciparum [4] turned out to be 8 µg/mL (≈ 19 µM).

Turning to `CCCCN(CCCC)c1ccc(C(=O)C2CC2c2ccc(Cl)cc2)cc1` (configuration not stated), the inhibition at 25 µM in the data set on Mycolicibacterium aurum [6] is 41.5%. 50 µM produced 37.5% inhibition with Mycolicibacterium aurum [7]. The compound also registered a CC50 at 72 h in data set [1] of 431 µg/mL (≈ 1120 µM). The “Ratio CC50/IC50” value in data set [2] is 590.04. Also, the MIC in the data set with Plasmodium falciparum [3] is 10 µg/mL (≈ 26 µM); in data set [5], 12.5 µg/mL (≈ 32.6 µM). Further, in the data set with Plasmodium falciparum [4], the half-inhibitory concentration (IC50) worked out at 0.73 µg/mL (≈ 1.9 µM).
